ED50, LD50 and therapeutic index (LD50/ED50) data for twelve compounds are collected here from ChEMBL document CHEMBL1121392, “Synthesis and antiarrhythmic properties of some 5-benzamido-2-methyl-trans-decahydroisoquinolines” (J Med Chem, 1980).

For one data set, the species on record is Mus musculus. The experiment in a line: Antiarrhythmic potency in female roswell park white mice using chloroform-induced ventricular fibrillation assay. Particulars: Heart. Type of data set: functional.
A short description of data set [1]: Compound was evaluated for acute toxicity (24 h) in female roswell park white mice given intraperitoneally. Type of data set: organism-based. Particulars: mouse, in vivo, ip. An outline of the steps: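 Female Roswell Park (ICR) mice, about 15–25 g, dosed intraperitoneally in groups of at least ten. At least three dose levels were spaced logarithmically at intervals of 0.1 or less. Deaths were scored at 24 h.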

Data set [2] can be described thus: Ratio of lethal dose to that of effective dose in mice. Particulars: mouse, in vivo. Type of data set: ADME, organism-based.

Compound `Cc1ccc(C(=O)NC2CCCC3CN(C)CCC32)cc1` (stereo not given) yielded a median effective dose (ED50) in the data set listed under Mus musculus of 110 µmol/kg. This compound came in with an LD50 at 24 h in data set [1] of 803 µmol/kg. For the same compound, the therapeutic index (LD50/ED50) in data set [2] was determined as 7.3.

`CN1CCC2C(CCCC2NC(=O)c2ccc(C(F)(F)F)cc2)C1` (stereo not given) registered a median effective dose (ED50) in the data set filed under Mus musculus of 48 µmol/kg. Further, the median lethal dose (LD50) at 24 h in data set [1] was found to be 661 µmol/kg. The therapeutic index (LD50/ED50) in data set [2] came to 13.6.

`COc1ccc(C(=O)NC2CCCC3CN(C)CCC32)cc1` (stereo not given) registered a 50% effective dose (ED50) in the data set filed under Mus musculus of 109 µmol/kg. In data set [1], this compound had an LD50 at 24 h of 1140 µmol/kg. For the same compound, in data set [2], the therapeutic index (LD50/ED50) was found to be 10.4.

Turning to `CN1CCC2C(CCCC2NC(=O)c2ccc(F)cc2)C1` (stereo not given), the ED50 in the data set listed under Mus musculus came out at 110 µmol/kg. In data set [1], this compound came in with an LD50 at 24 h of 992 µmol/kg. Besides, the therapeutic index (LD50/ED50) in data set [2] was determined as 9.

As for `CN1CCC2C(CCCC2NC(=O)c2ccc(Cl)cc2)C1` (stereo not given), the median effective dose (ED50) in the data set filed under Mus musculus stood at 49 µmol/kg. This compound had a median lethal dose (LD50) at 24 h in data set [1] of 929 µmol/kg. Further, in data set [2], the therapeutic index (LD50/ED50) is 19.

In the data set filed under Mus musculus, `CN1CCC2C(CCCC2NC(=O)c2ccc(Cl)c(Cl)c2)C1` (stereo not given) came in with a 50% effective dose (ED50) of 32 µmol/kg. In data set [1], this compound registered a 50% lethal dose (LD50) at 24 h of 630 µmol/kg. Further, the therapeutic index (LD50/ED50) in data set [2] was 19.6.

In turn, `CN1CCC2C(CCCC2NC(=O)c2cccc(Cl)c2)C1` (stereo not given) showed an ED50 in the data set listed under Mus musculus of 73 µmol/kg. For the same compound, in data set [1], the median lethal dose (LD50) at 24 h came out at 613 µmol/kg. In addition, the therapeutic index (LD50/ED50) in data set [2] was found to be 8.36.

Regarding `CN1CCC2C(CCCC2NC(=O)c2ccccc2)C1` (stereo not given), in the data set listed under Mus musculus, the 50% effect level (ED50) was put at a dose of 101 µmol/kg. For the same compound, in data set [1], the LD50 at 24 h is 866 µmol/kg. Further, the therapeutic index (LD50/ED50) in data set [2] worked out at 8.58.

`CN1CCC2C(CCCC2NC(=O)c2ccc([N+](=O)[O-])cc2)C1` (stereo not given): in the data set filed under Mus musculus, the ED50 stood at 95 µmol/kg. The LD50 at 24 h in data set [1] was found to be 1100 µmol/kg. The therapeutic index (LD50/ED50) in data set [2] turned out to be 11.7.

As for `CN1CCC2C(CCCC2NC(=O)c2ccc(Cl)cc2Cl)C1` (stereo not given), the 50% effective dose (ED50) in the data set listed under Mus musculus is 88 µmol/kg. For the same compound, the LD50 at 24 h in data set [1] came out at 624 µmol/kg. Moreover, the therapeutic index (LD50/ED50) in data set [2] was 7.1.

The compound `COc1cc(C(=O)NC2CCCC3CN(C)CCC32)cc(OC)c1OC` (stereo not given) came in with an ED50 in the data set filed under Mus musculus of 25 µmol/kg. The compound also came in with an LD50 at 24 h in data set [1] of 610 µmol/kg. For the same compound, the therapeutic index (LD50/ED50) in data set [2] is 24.

For the compound `C=C[C@H]1CN2CC[C@H]1C[C@@H]2[C@@H](O)c1ccnc2ccc(OC)cc12` [QUINIDINE], the 50% effective dose (ED50) in the data set filed under Mus musculus was 122 µmol/kg. In data set [1], this compound had an LD50 at 24 h of 524 µmol/kg.
